Results reported in ChEMBL document CHEMBL1811874, “The effect of sulfonate leaving groups on the hypoxia-selective toxicity of nitro analogs of the duocarmycins” (Bioorg Med Chem, 2011).
Values after ≈ are worked out from the molar mass of the structure shown. Each block holds one molecule with its values, some of them ahead of it.

What was measured:
[1] = Solubility in alphaMEM culture medium containing 5% FCS at 22 degC; type: physicochemical
In short: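 Solubility was measured in αMEM with 5% FCS, equilibrated with 5% CO₂/air, at 22 °C.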

SK-OV-3 [2] = test: Cytotoxicity against human SKOV3 cells assessed as reduction of cell density incubated for 4 hrs in oxic (aerobic) condition measured 5 days post dose by SRB assay; type: functional, cell-based
In short: (§1)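 Log-phase monolayers given a 4 h drug exposure under aerobic (20% O₂) or anoxic (<20 ppm O₂) conditions. Cells were then stained with sulforhodamine B 5 days later. IC50 was interpolated as the concentration that cut cell density to 50% of same-plate controls. Values are means of two to seven experiments.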

SK-OV-3 [3] = test: Cytotoxicity against human SKOV3 cells assessed as reduction of cell density incubated for 4 hrs in hypoxic (anoxic) condition measured 5 days post dose by SRB assay; type: functional, cell-based; in short: as §1
SK-OV-3 [4] = test: Hypoxic cytotoxicity ratio, ratio of IC50 for human SKOV3 cells in oxic (aerobic) condition to IC50 for human SKOV3 cells in hypoxic (anoxic) conditions; type: functional
In short: (§2)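 HCR was calculated as IC50(oxic)/IC50(hypoxic) after 4 h drug exposure at 20% O₂ or <20 ppm O₂, with SRB read-out 5 days later.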

HT-29 [5] = test: Cytotoxicity against human HT-29 cells assessed as reduction of cell density incubated for 4 hrs in oxic (aerobic) condition measured 5 days post dose by SRB assay; type: functional, cell-based; in short: as §1
HT-29 [6] = test: Cytotoxicity against human HT-29 cells assessed as reduction of cell density incubated for 4 hrs in hypoxic (anoxic) condition measured 5 days post dose by SRB assay; type: functional, cell-based; in short: as §1
HT-29 [7] = test: Hypoxic cytotoxicity ratio, ratio of IC50 for human HT-29 cells in oxic (aerobic) condition to IC50 for human HT-29 cells in hypoxic (anoxic) conditions; type: functional; in short: as §2
A549 [8] = test: Cytotoxicity against human A549 cells after 24 hrs; type: functional, cell-based; details: A549, 24 h
A549 [9] = test: Cytotoxicity against human A549 cells assessed as reduction of cell density incubated for 4 hrs in oxic (aerobic) condition measured 5 days post dose by SRB assay; type: functional, cell-based; in short: as §1
A549 [10] = test: Cytotoxicity against human A549 cells assessed as reduction of cell density incubated for 4 hrs in hypoxic (anoxic) condition measured 5 days post dose by SRB assay; type: functional, cell-based; in short: as §1
A549 [11] = test: Hypoxic cytotoxicity ratio, ratio of IC50 for human A549 cells in oxic (aerobic) condition to IC50 for human A549 cells in hypoxic (anoxic) conditions; type: functional; in short: as §2
A549 [12] = test: Cytotoxicity against human A549 cells over-expressing human NADPH/cytochrome P450 oxidoreductase assessed as reduction of cell density incubated for 4 hrs in oxic (aerobic) condition measured 5 days post dose by SRB assay; type: functional, cell-based; in short: as §1
A549 [13] = test: Cytotoxicity against human A549 cells ells over-expressing human NADPH/cytochrome P450 oxidoreductase assessed as reduction of cell density incubated for 4 hrs in hypoxic (anoxic) condition measured 5 days post dose by SRB assay; type: functional, cell-based; in short: as §1
A549 [14] = test: Hypoxic cytotoxicity ratio, ratio of IC50 for human A549 cells ells over-expressing human NADPH/cytochrome P450 oxidoreductase in oxic (aerobic) condition to IC50 for human A549 cells ells over-expressing human NADPH/cytochrome P450 oxidoreductase in hypoxic (anoxic) conditions; type: functional; in short: as §2
NCI-H460 [15] = test: Cytotoxicity against human H460 cells assessed as reduction of cell density incubated for 4 hrs in oxic (aerobic) condition measured 5 days post dose by SRB assay; type: functional, cell-based; in short: as §1
NCI-H460 [16] = test: Cytotoxicity against human H460 cells assessed as reduction of cell density incubated for 4 hrs in hypoxic (anoxic) condition measured 5 days post dose by SRB assay; type: functional, cell-based; in short: as §1
NCI-H460 [17] = test: Hypoxic cytotoxicity ratio, ratio of IC50 for human H460 cells in oxic (aerobic) condition to IC50 for human H460 cells in hypoxic (anoxic) conditions; type: functional; in short: as §2
[18] = Cytotoxicity against human H1299 cells assessed as reduction of cell density incubated for 4 hrs in oxic (aerobic) condition measured 5 days post dose by SRB assay; type: functional, cell-based; details: NCI-H1299; in short: as §1
[19] = Cytotoxicity against human H1299 cells assessed as reduction of cell density incubated for 4 hrs in hypoxic (anoxic) condition measured 5 days post dose by SRB assay; type: functional, cell-based; details: NCI-H1299; in short: as §1
[20] = Hypoxic cytotoxicity ratio, ratio of IC50 for human H1299 cells in oxic (aerobic) condition to IC50 for human H1299 cells in hypoxic (anoxic) conditions; type: functional, NCI-H1299; in short: as §2
C-33-A [21] = test: Cytotoxicity against human C33A cells assessed as reduction of cell density incubated for 4 hrs in oxic (aerobic) condition measured 5 days post dose by SRB assay; type: functional, cell-based; in short: as §1
C-33-A [22] = test: Cytotoxicity against human C33A cells assessed as reduction of cell density incubated for 4 hrs in hypoxic (anoxic) condition measured 5 days post dose by SRB assay; type: functional, cell-based; in short: as §1
C-33-A [23] = test: Hypoxic cytotoxicity ratio, ratio of IC50 for human C33A cells in oxic (aerobic) condition to IC50 for human C33A cells in hypoxic (anoxic) conditions; type: functional; in short: as §2
SiHa [24] = test: Cytotoxicity against human SiHa cells assessed as reduction of cell density incubated for 4 hrs in oxic (aerobic) condition measured 5 days post dose by SRB assay; type: functional, cell-based; in short: as §1
SiHa [25] = test: Cytotoxicity against human SiHa cells assessed as reduction of cell density incubated for 4 hrs in hypoxic (anoxic) condition measured 5 days post dose by SRB assay; type: functional, cell-based; in short: as §1
SiHa [26] = test: Hypoxic cytotoxicity ratio, ratio of IC50 for human SiHa cells in oxic (aerobic) condition to IC50 for human SiHa cells in hypoxic (anoxic) conditions; type: functional; in short: as §2
HCT-116 [27] = test: Cytotoxicity against human HCT116 cells assessed as reduction of cell density incubated for 4 hrs in oxic (aerobic) condition measured 5 days post dose by SRB assay; type: functional, cell-based; in short: as §1
HCT-116 [28] = test: Cytotoxicity against human HCT116 cells assessed as reduction of cell density incubated for 4 hrs in hypoxic (anoxic) condition measured 5 days post dose by SRB assay; type: functional, cell-based; in short: as §1
HCT-116 [29] = test: Hypoxic cytotoxicity ratio, ratio of IC50 for human HCT116 cells in oxic (aerobic) condition to IC50 for human HCT116 cells in hypoxic (anoxic) conditions; type: functional; in short: as §2
A-375 [30] = test: Cytotoxicity against human A375 cells assessed as reduction of cell density incubated for 4 hrs in oxic (aerobic) condition measured 5 days post dose by SRB assay; type: functional, cell-based; in short: as §1
A-375 [31] = test: Cytotoxicity against human A375 cells assessed as reduction of cell density incubated for 4 hrs in hypoxic (anoxic) condition measured 5 days post dose by SRB assay; type: functional, cell-based; in short: as §1
A-375 [32] = test: Hypoxic cytotoxicity ratio, ratio of IC50 for human A375 cells in oxic (aerobic) condition to IC50 for human A375 cells in hypoxic (anoxic) conditions; type: functional; in short: as §2
PC-3 [33] = test: Cytotoxicity against human PC3 cells assessed as reduction of cell density incubated for 4 hrs in oxic (aerobic) condition measured 5 days post dose by SRB assay; type: functional, cell-based; in short: as §1
PC-3 [34] = test: Cytotoxicity against human PC3 cells assessed as reduction of cell density incubated for 4 hrs in hypoxic (anoxic) condition measured 5 days post dose by SRB assay; type: functional, cell-based; in short: as §1
PC-3 [35] = test: Hypoxic cytotoxicity ratio, ratio of IC50 for human PC3 cells in oxic (aerobic) condition to IC50 for human PC3 cells in hypoxic (anoxic) conditions; type: functional; in short: as §2

solubility [1]: 13 µM (≈ 6.06 µg/mL)
Compound: O=C(c1cc2cc(OCCO)ccc2[nH]1)N1CC(CCl)c2c1cc([N+](=O)[O-])c1ccccc21 (stereo not drawn)
IC50 (SK-OV-3 [2]): 9300 nM | IC50 (SK-OV-3 [3]): 3300 nM | Ratio IC50 (SK-OV-3 [4]): 3.8 | IC50 (HT-29 [5]): 6600 nM | IC50 (HT-29 [6]): 5700 nM | Ratio IC50 (HT-29 [7]): 1.1

Compound: CN(C)CCOc1ccc2[nH]c(C(=O)N3CC(CCl)c4c3cc([N+](=O)[O-])c3ccccc43)cc2c1 (stereo not drawn)
solubility [1]: 193 µM (≈ 95.1 µg/mL) | IC50 (SK-OV-3 [2]): 1400 nM | IC50 (SK-OV-3 [3]): 870 nM | IC50 (HT-29 [5]): 470 nM | IC50 (HT-29 [6]): 480 nM

solubility [1]: 9 µM (≈ 3.95 µg/mL)
Compound: COc1ccc(/C=C/C(=O)N2CC(CCl)c3c2cc([N+](=O)[O-])c2ccccc32)cc1O (stereo not drawn)
IC50 (SK-OV-3 [2]): 890 nM | IC50 (SK-OV-3 [3]): 400 nM | Ratio IC50 (SK-OV-3 [4]): 3.3 | IC50 (HT-29 [5]): 1700 nM | IC50 (HT-29 [6]): 590 nM | Ratio IC50 (HT-29 [7]): 4.5

Compound: COc1cc2cc(C(=O)N3CC(CCl)c4c3cc([N+](=O)[O-])c3ccccc43)[nH]c2c(OC)c1OC (stereo not drawn)
solubility [1]: 5 µM (≈ 2.48 µg/mL) | IC50 (SK-OV-3 [2]): 4200 nM | IC50 (SK-OV-3 [3]): 1700 nM | IC50 (HT-29 [5]): 3400 nM | IC50 (HT-29 [6]): 1600 nM

solubility [1]: 37 µM (≈ 22 µg/mL)
Compound: COc1cc2cc(C(=O)N3CC(COS(=O)(=O)C4CCCCC4)c4c3cc(N)c3ccccc43)[nH]c2c(OC)c1OC (stereo not drawn)
IC50 (SK-OV-3 [2]): 4.9 nM | IC50 (SK-OV-3 [3]): 6.5 nM | Ratio IC50 (SK-OV-3 [4]): 1

Compound: CN(C)CCOc1ccc2[nH]c(C(=O)N3C[C@@H](CCl)c4c3cc(O)c3ccccc43)cc2c1
IC50 (A549 [8]): 0.026 nM

solubility [1]: 17 µM (≈ 10.7 µg/mL)
Compound: COc1cc2cc(C(=O)N3CC(COS(=O)(=O)Cc4ccccc4)c4c3cc([N+](=O)[O-])c3ccccc43)[nH]c2c(OC)c1OC (stereo not drawn)
IC50 (SK-OV-3 [2]): 12000 nM | IC50 (SK-OV-3 [3]): 82 nM | Ratio IC50 (SK-OV-3 [4]): 246 | IC50 (HT-29 [5]): 9800 nM | IC50 (HT-29 [6]): 360 nM | Ratio IC50 (HT-29 [7]): 37 | IC50 (A549 [9]): 1080 nM | IC50 (A549 [10]): 400 nM | Ratio IC50 (A549 [11]): 3.73 | IC50 (A549 [12]): 930 nM | IC50 (A549 [13]): 95 nM | Ratio IC50 (A549 [14]): 16.5 | IC50 (NCI-H460 [15]): 250 nM | IC50 (NCI-H460 [16]): 100 nM | Ratio IC50 (NCI-H460 [17]): 7.19 | IC50 [18]: 510 nM | IC50 [19]: 160 nM | Ratio IC50 [20]: 3.6 | IC50 (C-33-A [21]): 430 nM | IC50 (C-33-A [22]): 33 nM | Ratio IC50 (C-33-A [23]): 15.6 | IC50 (SiHa [24]): 3000 nM | IC50 (SiHa [25]): 450 nM | Ratio IC50 (SiHa [26]): 30.1 | IC50 (HCT-116 [27]): 530 nM | IC50 (HCT-116 [28]): 50 nM | Ratio IC50 (HCT-116 [29]): 12.1 | IC50 (A-375 [30]): 1230 nM | IC50 (A-375 [31]): 410 nM | Ratio IC50 (A-375 [32]): 4.12 | IC50 (PC-3 [33]): 1900 nM | IC50 (PC-3 [34]): 210 nM | Ratio IC50 (PC-3 [35]): 10.2

Compound: COc1cc2cc(C(=O)N3CC(COS(C)(=O)=O)c4c3cc(N)c3ccccc43)[nH]c2c(OC)c1OC (stereo not drawn)
solubility [1]: 15 µM (≈ 7.88 µg/mL)

solubility [1]: 70 µM (≈ 43.7 µg/mL)
Compound: COc1cc2cc(C(=O)N3CC(COS(=O)(=O)C4CCCCC4)c4c3cc([N+](=O)[O-])c3ccccc43)[nH]c2c(OC)c1OC (stereo not drawn)
IC50 (SK-OV-3 [2]): 16000 nM | IC50 (SK-OV-3 [3]): 190 nM | Ratio IC50 (SK-OV-3 [4]): 146 | IC50 (HT-29 [5]): 9900 nM | IC50 (HT-29 [6]): 440 nM | Ratio IC50 (HT-29 [7]): 26

Compound: COc1cc2cc(C(=O)N3CC(COS(C)(=O)=O)c4c3cc([N+](=O)[O-])c3ccccc43)[nH]c2c(OC)c1OC (stereo not drawn)
solubility [1]: 69 µM (≈ 38.3 µg/mL) | IC50 (SK-OV-3 [2]): 2200 nM | IC50 (SK-OV-3 [3]): 140 nM | Ratio IC50 (SK-OV-3 [4]): 39 | IC50 (HT-29 [5]): 1500 nM | IC50 (HT-29 [6]): 310 nM | Ratio IC50 (HT-29 [7]): 4.6
